Experimental data as given in publication PMC7445463 (Diabetologia, 2020).
Several values for one entry are separate records, joined by “and”; a condition that tells them apart may be missing. Identical values can stand only once. Values belong to the molecule of their own block, whether it stands above or below them.

Key:
[1] = tested on: diabetic patients with chronic heart failure; assay type: in vivo, human; conditions: metformin 2 g/day for 3 months
[2] = tested on: mouse and human primary PaSC and immortalized imPaSC; experiment: Signalling and gene expression in pancreatic stellate cells; assay type: cell-based; conditions: Met 0.1-10 mM
HG-CD34+ stem cells = experiment: ROS production in CD34+ stem cells; assay type: cell-based, human; conditions: n=3
individuals with obesity = assay type: in vivo, human
[3] = Intrajejunal metformin with or without bile exclusion or TCA, T2DM; assay type: in vivo, human; conditions: 1 g intrajejunal; endogenous bile included
[4] = Portal vein and arterialized lactate after oral metformin; assay type: in vivo, human; conditions: 90 minutes after 1000 mg oral
[5] = 42-h fast crossover trial with or without metformin; assay type: in vivo, human; conditions: 1 g twice daily for a week
[6] = tested on: human hepatocytes (HepG2); experiment: GDF15 and FGF21 expression in hepatocytes; assay type: cell-based; conditions: 2 mM, up to 24-h
[7] = Serum uteroglobin before and after metformin monotherapy; assay type: in vivo, human; conditions: after 12 months monotherapy; before 14.43±0.97; n=20
human heart = experiment: Metformin uptake in the human heart by PET scanning; assay type: in vivo
[8] = tested on: patients with type 2 diabetes; experiment: Network meta-analysis of antidiabetic medications on blood pressure; set-up: species or system human; conditions: frequentist random-effects network meta-analysis, 192 studies
[9] = metformin vs placebo crossover in DM and chronic heart failure; assay type: in vivo, human; conditions: 2 g/day, 3 months vs placebo
[10] = tested on: individuals with type 2 diabetes; experiment: insulin icodec PK/PD trial; set-up: species or system human; conditions: in vivo
[11] = tested on: human ventricular cardiac fibroblasts (HCF); experiment: Human ventricular cardiac fibroblasts, mRNA expression by RT-qPCR; assay type: cell-based; conditions: TGF-β treatment; p<0.01
glucokinase [12] = molecular target: T1, glucokinase (Homo sapiens, UniProt P35557); experiment: Simplici-T1 Phase 1b/2 trial; assay type: in vivo
T1 sequence (P35557 1-465): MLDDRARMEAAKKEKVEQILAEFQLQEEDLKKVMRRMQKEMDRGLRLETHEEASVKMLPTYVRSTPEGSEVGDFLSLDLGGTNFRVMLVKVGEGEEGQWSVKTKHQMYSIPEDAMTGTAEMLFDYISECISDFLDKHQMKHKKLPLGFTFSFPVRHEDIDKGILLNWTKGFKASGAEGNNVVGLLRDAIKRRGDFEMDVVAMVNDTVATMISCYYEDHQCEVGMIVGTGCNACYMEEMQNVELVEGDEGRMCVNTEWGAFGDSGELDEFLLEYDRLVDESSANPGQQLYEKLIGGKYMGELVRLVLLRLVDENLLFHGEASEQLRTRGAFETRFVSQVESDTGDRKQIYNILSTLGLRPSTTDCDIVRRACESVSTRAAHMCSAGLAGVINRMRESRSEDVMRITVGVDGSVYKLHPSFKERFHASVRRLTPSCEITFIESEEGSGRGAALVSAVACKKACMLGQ

glucokinase [13] = molecular target: T1, glucokinase; conditions: type 2 diabetes (n=190); cited from earlier work
[14] = DIO mice under 50% dietary restriction, indirect calorimetry; assay type: in vivo, mouse
DIO C57/B6 mice = experiment: gastric emptying and weight in DIO mice; assay type: in vivo, mouse; conditions: 14-day
[15] = Insulin icodec vs IGlar U100 26-week phase 2 trial; assay type: in vivo, human
Outline: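 Randomized, double-blind, double-dummy, treat-to-target phase 2 trial lasting 26 weeks. Participants were insulin-naïve adults with T2D and HbA1c 7.0-9.5% on metformin ± DPP4i, randomized 1:1 (n=247). Starting doses were 70 U once weekly or 10 U once daily, titrated weekly to a pre-breakfast SMBG target of 3.9-6.0 mmol/L. The primary endpoint was HbA1c change from baseline to week 26; FPG and mean weekly dose over the last two weeks were secondary.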

[16] = stated as background; cited from earlier work

Molecule: CN(C)C(=N)N=C(N)N [MET, metformin]
cardiac functions as assessed by echocardiography and spiroergometry [1]: did not change
HbA1c ([1]; compared to placebo): reduced
levels of yes-associated protein 1 (YAP) [2]: inhibited

Molecule: liraglutide
HG-induced production of ROS (HG-CD34+ stem cells): significant reduction
change in heart rate during the 1-year treatment phase (individuals with obesity; liraglutide 3.0 mg/day, with or without exercise, PLA -0.7): 3.7 min⁻¹
systolic and diastolic BP during the 1-year treatment phase (individuals with obesity; no group differences): decreased

metformin uptake in healthy human hearts (human heart): no uptake
Molecule: CN(C)C(=N)N=C(N)N [metformin]
plasma glucose iAUC 0-180 min [3]: 516 ± 46 mmol·min/L
increase of lactate concentration, arterialized blood [4]: 2%
increase of lactate concentration, portal vein ([4]; n=8 cirrhotic participants): 23%
serum FGF21 ([5]; without 146 ± 30): 156 ± 29 ng/mL
serum GDF15 ([5]; without 607 ± 89): 1004 ± 61 ng/mL
increase of FGF21 mRNA [6]: 12 fold
increase of GDF15 mRNA [6]: 4 fold
serum uteroglobin [7]: 16.47 ± 1.33 ng/mL
systolic blood pressure, mean difference compared to placebo [8]: -1.21 mmHg
GLP-1 and peptide YY during meal test [9]: increased

Molecule: insulin icodec
geometric mean half-life (t½) [10]: 196 h

Molecule: transforming growth factor beta [TGF-β]
TNC expression in HCF [11]: upregulated TNC expression

improvement of TIR 70-180 vs placebo (glucokinase [12]; Part 1 (n=19)): 12%
A1C vs placebo, trial product estimand (glucokinase [12]; Part 2 (n=85), 12 weeks): -0.32% and -0.3%
improvement of (daytime) TIR (glucokinase [12]; Part 2, ITT): 8%
responders (glucokinase [12]; Part 2, placebo 12%): 42%
Molecule: CCCO[C@H]1CC[C@H](N(C(=O)Nc2ncc(SCC(=O)O)s2)C2CCCCC2)CC1 [TTP399]
plasma β-hydroxybutyrate or urine ketones vs placebo (glucokinase [12]; 12 weeks): no significant or clinically relevant increases
severe hypoglycemia (glucokinase [12]; 12 weeks): No incidents
A1C vs placebo (glucokinase [13]): −0.9%

Molecule: CC[C@H](C)[C@H](NC(=O)[C@H](CC(C)C)NC(=O)[C@H](Cc1c[nH]c2ccccc12)NC(=O)[C@H](CCC(N)=O)NC(=O)[C@@H](NC(=O)[C@H](Cc1ccccc1)NC(=O)[C@H](C)NC(=O)[C@H](CCCCNC(=O)COCCOCCNC(=O)COCCOCCNC(=O)CC[C@H](NC(=O)CCCCCCCCCCCCCCCCCCC(=O)O)C(=O)O)NC(=O)[C@H](CCC(N)=O)NC(=O)[C@H](C)NC(=O)[C@@H](NC(=O)[C@H](CCCCN)NC(=O)[C@H](CC(=O)O)NC(=O)[C@H](CC(C)C)NC(=O)C(C)(C)NC(=O)[C@@H](NC(=O)[C@H](CO)NC(=O)[C@H](Cc1ccc(O)cc1)NC(=O)[C@H](CC(=O)O)NC(=O)[C@H](CO)NC(=O)[C@@H](NC(=O)[C@H](Cc1ccccc1)NC(=O)[C@@H](NC(=O)CNC(=O)[C@H](CCC(=O)O)NC(=O)C(C)(C)NC(=O)[C@@H](N)Cc1ccc(O)cc1)[C@@H](C)O)[C@@H](C)O)[C@@H](C)CC)[C@@H](C)CC)C(C)C)C(=O)N[C@@H](C)C(=O)NCC(=O)NCC(=O)N1CCC[C@H]1C(=O)N[C@@H](CO)C(=O)N[C@@H](CO)C(=O)NCC(=O)N[C@@H](C)C(=O)N1CCC[C@H]1C(=O)N1CCC[C@H]1C(=O)N1CCC[C@H]1C(=O)N[C@@H](CO)C(N)=O [tirzepatide]
weight loss during dietary restriction ([14]; 3 nmol/kg QD, 14 days, vehicle 15.2±1.2, pair fed 17.0±0.7): 22.4±1.3%
increase of fat utilization vs vehicle ([14]; during DR): more than 30%
energy expenditure during dietary restriction ([14]; reduction, indirect calorimetry): maintained similar to levels prior to DR
GE delay after chronic treatment (DIO C57/B6 mice): abolished after 14-day chronic treatment

Molecule: Insulin icodec
estimated treatment ratio of weekly dose vs IGlar U100 ([15]; 95% CI 0.69, 0.94): 0.81
estimated treatment difference HbA1c vs IGlar U100 ([15]; 95% CI -0.38, 0.02): -0.18%
estimated treatment difference FPG vs IGlar U100 ([15]; 95% CI -0.66, 0.23): -0.22 mmol/L
estimated mean HbA1c at week 26 ([15]; baseline 8.1 icodec, 8.0 IGlar U100): 6.7%
estimated mean FPG at week 26 ([15]; in vivo): 6.84 mmol/L
estimated mean weekly insulin dose, last two weeks ([15]; in vivo): 229 U/week
level 2 and 3 hypoglycaemia ([15]; on-treatment period): 53 events per 100 patient years of exposure
estimated mean change in HbA1c from baseline ([15]; week 26): -1.33 %-points
terminal half-life [16]: ~ 196 hours
